Compound activity (PubChem)
In the library only some 2.8% were active in any assay of this set; here they are far more common.
RBBP9 inh = inhibitors of human serine hydrolase RBBP9 | O75884 | recombinant RBBP9, FP-Rh probe fluorescence polarization | inhibition, % at 7.94 µM | 220,000 tested, 0.2% active | AID 1515;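 active means inhibition above the campaign mean of all tested compounds plus 3 SD, cut at about 14% in these data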;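 further: plate controls were DMSO wells with RBBP9 for no effect and wells lacking RBBP9 protein for full effect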
Target sequence (O75884 whole entry, looked up): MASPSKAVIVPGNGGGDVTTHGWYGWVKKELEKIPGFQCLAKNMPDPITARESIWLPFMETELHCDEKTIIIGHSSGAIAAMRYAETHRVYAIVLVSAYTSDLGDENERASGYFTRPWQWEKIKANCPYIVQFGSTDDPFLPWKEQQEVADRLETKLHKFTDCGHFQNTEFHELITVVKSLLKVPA
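Test system – recombinant human RBBP9 · Input – RBBP9 2.5 µM in dispensing solution, pre-mixing · Medium – Tris buffer pH 8.0, NaCl, Pluronic · Schedule – preincubation 30 min plus labeling 45 min at 25 °C · Measured by – fluorescence polarization · Measure – % inhibition · Controls – DMSO and no-protein wells · Replicates – one well per compound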
14-3-3 Bad inh = disrupts binding of bovine 14-3-3 zeta to phospho-Bad peptide; P63103; 220,000 tested, 0.71% active; TR-FRET 14-3-3zeta/Dy647-pBad peptide displacement, 1 h; inhibition, % at 21.7 µM; AID 781;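 active means inhibition above about 70%, limit read from the data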;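 further: 0% = full 14-3-3 plus peptide FRET controls and 100% = background without 14-3-3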
Wee1 stabilizer = human Wee1 degradation inhibition, primary screen; 220,000 tested, 1.2% active; HeLa Luc-Wee1K328M stability, luciferase luminescence; 100% = proteasome inhibitor MG132 effect; AID 1321; P30291; reporter increase, % at 5 µM;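 active means activation above the mean of all tested compounds plus 3 SD, set per screening run, cut at about 8.8% in these data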;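 further: cells exposed to compound for 20 h before luminescence read; 0% = DMSO alone and 100% = MG132 at 30 µM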
p47phox inh = blocks human p47phox regulatory protein of NADPH oxidases; inhibition, % at 24.7 µM; P14598; p47phox/p22phox peptide binding, fluorescence polarization, 2 h; 220,000 tested, 0.53% active; AID 1274;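 further: 0% = p47phox with labelled peptide and 100% = labelled peptide alone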
Target sequence (P14598 whole entry, looked up): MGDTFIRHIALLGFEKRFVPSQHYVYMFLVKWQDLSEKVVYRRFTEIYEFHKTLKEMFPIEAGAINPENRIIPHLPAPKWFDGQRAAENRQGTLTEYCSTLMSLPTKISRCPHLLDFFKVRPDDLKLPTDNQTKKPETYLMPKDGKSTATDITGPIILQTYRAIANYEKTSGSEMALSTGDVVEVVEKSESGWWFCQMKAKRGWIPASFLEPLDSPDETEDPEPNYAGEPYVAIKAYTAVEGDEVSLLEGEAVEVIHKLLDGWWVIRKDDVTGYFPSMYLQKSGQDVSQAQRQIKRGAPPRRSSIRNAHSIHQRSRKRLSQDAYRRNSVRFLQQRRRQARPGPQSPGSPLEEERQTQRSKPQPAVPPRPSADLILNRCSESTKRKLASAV
eIF4E 4G PPI = inhibitors of eIF4E and eIF4G interaction in translation initiation; AID 782; inhibition, % at 21.7 µM; 220,000 tested, 0.37% active; TR-FRET eIF4E-eIF4GI(517-606) binding, 2 h; P63073+Q04637;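 further: 0% = full FRET control wells and 100% = background wells lacking eIF4GI fragment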
* = called active by the depositor; . = no result given; + = active, no number; [ ] = dose if it differs, or a comment.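 How the source made its calls, unless noted: active means inhibition above about 30% (limit read from the data); inactive means the rest.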

SMILES	RBBP9 inh	14-3-3 Bad inh	Wee1 stabilizer	p47phox inh	eIF4E 4G PPI
C=CCNc1nc(-c2ccc(OC)cc2OC)cs1	4	76*	5	-9	8
COc1ccc(-c2cnc3nc[nH]c(=O)c3n2)cc1	-7	-7	6	-11	1
O=C(O)CNc1ncccc1[N+](=O)[O-]	-4	-4	3	50*	-1
CCOC(=O)CCc1c(C)n[nH]c1C	-3	-10	-3	-3	5
COc1cc(C2C(C#N)=C(N)N(c3ccc(F)cc3)C3=C2S(=O)(=O)CC3)ccc1O (stereo unspecified)	-2	-6	9.6*	-15	-1
Cc1ccc(C(c2nnnn2C2CCCC2)N2CCc3ccccc32)cc1 (stereo unspecified)	-6	-13	9.1*	-39	12
COc1ccc(OC)c2c1C(=O)c1ccccc1C2=O	-6	4	1	36*	4
COCCN1C(=O)N(c2cccc(C)c2)C(=O)C1CC(=O)Nc1ccc(F)cc1 (stereo unspecified)	7	93*	-3	7	4
CCCc1c2ccccc2nc2ccccc12	-1	-14	0	-1	6
O=C(OCC(=O)N1CCN(C(=O)c2ccco2)CC1)c1cc(-c2ccc(Cl)c(Cl)c2Cl)nc2ccccc12	-7	4	3	37*	-31
O=C(C1CCCN(Cc2ccccc2Br)C1)N1CCCCC1 (stereo unspecified)	-12	62	11*	-1	10
CC(C)NC(=O)COc1nncc2ccccc12	-9	-1	-3	-4	-3
O=C1CCCN1CC(CN1CCOCC1)Sc1nnnn1-c1ccccc1 (stereo unspecified)	-11	79*	0	-6	3
O=C(O)C1Nc2c(O)cc(Cl)c([N+](=O)[O-])c2C2C=CCC12 (stereo unspecified)	7	97*	0	22	78*
CCOc1ccc(S(=O)(=O)Nc2ccccc2SC)cc1	-5	-4	9	-4	-9
COc1ccc(Br)cc1CN1CCCC(C(=O)N2CCCCC2)C1 (stereo unspecified)	2	73*	-1	-9	-9
Cc1ccc(Cl)c(OCCCN(C)Cc2ccccc2)c1	-3	72*	2	7	4
O=C(COC(=O)Cn1cnc2ccccc21)Nc1cc2c(cc1Cl)C(=O)c1ccccc1C2=O	1	41	11*	14	15
CCOC(=O)c1ccc(Oc2nc(OC)nc(N(C)C)n2)cc1	-4	12	-2	-2	0
CN(C)c1ccc(/C=C(\C#N)c2ccccc2)cc1	-4	-5	16*	-13	-2
CC(c1ccc(F)cc1)n1c(-c2cccs2)n[nH]c1=S (stereo unspecified)	-13	1	-1	1	2
Cc1ccc(N2C(=O)c3n[nH]c(C)c3C2c2ccccn2)cc1 (stereo unspecified)	1	-6	0	73*	-3
COc1ccc(OC)c(Nc2nc(=O)c3cccnc3s2)c1	5	-10	6	60*	32*
CC1(C)CCN(Cc2ccccc2)C1CC#N (stereo unspecified)	6	71*	-1	-1	-3
CCCc1nc2c(sc3nc4c(cc32)COC(C)(C)C4)c(=O)n1CCN(CC)CC	-4	2	3	2	1
SMILES	RBBP9 inh	14-3-3 Bad inh	Wee1 stabilizer	p47phox inh	eIF4E 4G PPI
CN(Cc1ccccc1)c1nc(-c2cccc([N+](=O)[O-])c2)nc2ccccc12	-13	-1	11*	-3	-7
CCOc1cc(CN2CCN(c3ccc(C(C)=O)cc3)CC2)ccc1OC	3	89*	2	-3	10
COc1cc(CN2CCN(c3cc(C)ccc3C)CC2)cc([N+](=O)[O-])c1O	-4	.	1	.	.
COc1cccc(C(=O)O/N=C(\C)c2cnccn2)c1	1	-5	-1	2	2
CC(C)CC(NC(N)=O)C(=O)NCCc1ccc(Cl)cc1Cl (stereo unspecified)	-7	-12	0	-9	1
O=C(/C=C/c1ccccc1[N+](=O)[O-])N1CCCCC1	-8	-8	9.1*	-3	1
O=C(NNC(=O)C1CCN(Cc2ccccc2)CC1)c1cccs1	-13	73*	3	5	0
CN(C)c1ccc(/C=C/c2ccc3c4ccccc4ccc3[n+]2-c2ccccc2)cc1	-50	-13	-4	-55	75*
CN(C)c1ccc(N=c2sc3ccccc3n2C)cc1	12	28	3	-2	38*[fluorescence artefact?]
O=C(CSc1ccc2ccccc2c1)Nc1ccc(S(=O)(=O)Nc2nccs2)cc1	-17	-8	-1	-46	-6
FC(F)Oc1ccc(NC(=S)NCCc2ccccn2)cc1	-2	5	-1	-12	-1
Cn1cccc1/C=C(\C#N)c1ccccc1	-1	-4	-2	-8	2
CCCc1ccc(C(=O)NNc2ccccc2F)cc1	-6	-3	9.3*	-7	0
CCC1(CC)NC(=O)N(CC(=O)Nc2ccc(S(=O)(=O)N3CCOCC3)cc2)C1=O	-1	-13	1	-14	2
CCOc1ccc(C(=O)NC(=S)NCc2cccnc2)cc1[N+](=O)[O-]	3	-2	-3	7	5
COC(=O)COc1ccc(S(=O)(=O)Nc2ccccc2SC)cc1	0	-6	0	91*	4
CC(C1CC1)N(Cc1ccccc1)C(=S)Nc1ccccc1 (stereo unspecified)	-5	-15	9.6*	-8	-3
Cc1cccc(C)c1NC(=O)CSc1cc(C(=O)c2nccn2C)c2ccccc2n1	5	-3	0	-14	3
CC1(C)CC(NC(=O)C(Cl)(Cl)Cl)CC(C)(C)N1	0	13	3	-11	2
CN1C(=O)/C(=C\c2ccncc2)SC1=Nc1ccccc1	-4	14	0	-1	5
FC(F)C(F)(F)C(F)(F)C(F)(F)c1cc(-c2ccccc2)n[nH]1	-6	-5	0	1	-3
[N-]=[N+]=CC(=O)CC(c1ccccc1)N1C(=O)c2ccccc2C1=O (stereo unspecified)	2	-5	1	51*	8
CN(C)c1nc(Oc2ccc(C(=O)OCC(=O)Nc3ccccc3)cc2)nc(N(C)C)n1	-8	8	9.1*	-23	-2
CC(=O)c1cccc(NC(=O)c2nc(-c3ccccc3)oc2C)c1	5	-18	4	-23	40*
Cc1ccc(OCC(=O)c2c(O)c3ccccc3oc2=O)cc1C	-9	74*	0	-24	1
CCOC(=O)c1c(OCCO)noc1N	-6	0	1	-3	0
O=C1Nc2ccccc2C(=O)C1(Cl)Cc1ccccc1 (stereo unspecified)	0	28	-2	6	38*
